# This is a sample that favours compounds with a hit; in the whole collection about 29% have one here.
# E coli WT exp – growth inhibitors of E. coli BW25113 wild type; OD600 absorbance; growth inhibition, % at 100 µM; 0.15% of 98,000 active;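 active = growth inhibition above about 50% at one test dose, limit read from the data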;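 also: growth measured after 20 h incubation at 37 °C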
# CYP2C19 inhib – blocks human cytochrome P450 2C19. P33261. CYP2C19 Supersomes, luciferin-H EGE luminescence, 30 min. inhibition, % at 5 µM. 21% of 96,000 active. AID 778;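 active = CYP2C19 inhibition above a set limit at 5 µM in the primary screen, cut at about 50% in these data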
# CYP2C9 inh – inhibitors of human CYP2C9. CYP2C9 Supersomes, luciferin-H conversion, luminescence. P11712. 20% of 96,000 active. inhibition, % at 5 µM;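 active = blocking of liver enzyme CYP2C9 beyond about 50% at 5 µM, limit read from the data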
# Target sequence (P11712 whole entry, looked up): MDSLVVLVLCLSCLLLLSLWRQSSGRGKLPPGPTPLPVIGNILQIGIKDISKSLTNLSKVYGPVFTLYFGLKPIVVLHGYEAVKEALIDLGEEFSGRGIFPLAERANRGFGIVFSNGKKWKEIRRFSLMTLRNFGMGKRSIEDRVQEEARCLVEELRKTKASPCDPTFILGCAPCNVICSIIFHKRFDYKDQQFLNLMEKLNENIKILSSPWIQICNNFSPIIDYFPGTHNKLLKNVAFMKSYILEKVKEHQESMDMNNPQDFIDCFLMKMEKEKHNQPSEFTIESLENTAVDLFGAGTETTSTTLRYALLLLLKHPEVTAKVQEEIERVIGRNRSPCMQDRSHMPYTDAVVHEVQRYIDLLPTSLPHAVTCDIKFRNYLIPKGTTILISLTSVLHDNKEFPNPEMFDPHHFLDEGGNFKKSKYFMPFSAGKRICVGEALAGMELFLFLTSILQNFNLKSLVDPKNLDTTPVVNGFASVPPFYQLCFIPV
# tolC growth inh – growth inhibitors of E. coli BW25113 tolC mutant | OD615 | 2.2% of 65,000 active | growth inhibition, % at 10 µM (by protocol);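 active = growth inhibition at or above a cutoff equal to the mean over every tested compound plus 3 SD, cut at about 60% in these data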;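 also: growth measured after 20 h incubation at 37 °C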
#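 signal = optical density read at 615 nm | test system = E. coli ΔtolC::kan strain BW25113 | timing = 20 h compound exposure of bacteria at 37 °C | buffer or medium = LB medium plus 50 µg/mL kanamycin | compound dosing = 10 µM final, single dose | evaluation = % inhibition of E. coli growth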
# CYP2C9 activ – increases human cytochrome P450 2C9 activity; activation factor at 5 µM; recombinant CYP2C9, luciferin-H conversion, luminescence; stronger effect = higher value; factor 1 = untreated enzyme, 0 = blocked; 1.4% of 96,000 active; P11712;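 active = activation factor of 2 or more for CYP2C9 at a 5 µM dose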
# CYP2C19 activ – increases human CYP2C19 enzyme activity; activation factor at 5 µM; recombinant CYP2C19, luciferin-H EGE luminescence; stronger effect = higher value; 0 = fully inhibited enzyme, 1 = untreated enzyme; 96,000 tested, under 10 active;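 active = activation factor of at least 2 at 5 µM in the primary screen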
# A number is an active result; . = inactive; / = no result shown.
SMILES,E coli WT exp,CYP2C19 inhib,CYP2C9 inh,tolC growth inh,CYP2C9 activ,CYP2C19 activ
O=c1[nH]c(=S)n(CCC2=CCCCC2)c(O)c1C=NCc1cccnc1,.,.,.,/,.,.
O=C(c1sc2ccccc2c1Cl)N1CCC2(CC1)OCCO2,.,81.5,.,.,.,.
CC12CN3CCN(CC(C3)C1O)C2 (stereo unspecified),.,.,.,.,.,.
CCOc1ccccc1-n1c(O)c(C=NCCCN(CC)CC)c(=O)[nH]c1=O,.,.,.,.,.,.
O=c1[nH]c(=S)n(CCC2=CCCCC2)c(O)c1C=NCCCn1ccnc1,.,92.9,98.4,/,.,.
COP(=O)(OC)C(NC(=O)C(C)(C)C)=C(Cl)Cl,.,.,.,/,.,.
O=c1cccc2n1CC1CC2CN(Cc2ccc3c(c2)OCO3)C1 (stereo unspecified),/,57.4,52.2,.,.,.
O=c1[nH]c(=S)n(Cc2ccco2)c(O)c1C=NCc1cccs1,.,.,59.2,/,.,.
O=P1(Nc2ccc(F)cc2)COc2ccccc2OC1,.,63.8,.,.,.,.
CN(C)C(=O)Oc1ccc(Cl)c2ccccc12,.,73.0,.,.,2.1,.
COC(=O)C(O)(c1ccc(NC(=S)NC(=O)c2ccccc2)cc1)C(F)(F)F (stereo unspecified),.,.,50.4,/,.,.
CCN(c1ccc(C(O)(C(=O)OC)C(F)(F)F)cc1)S(=O)(=O)c1ccc(C)cc1 (stereo unspecified),.,.,.,/,.,.
O=c1[nH]c(=O)n(CCc2ccc(F)cc2)c(O)c1C=NCCCn1ccnc1,.,.,68.1,.,.,.
OCC12CO[C@@H]3c4ccccc4[C@H](OC1)N32 (stereo partly specified),.,.,.,/,.,.
CC(=NCCN1CCCCC1)c1c(O)[nH]c(=O)[nH]c1=O,.,.,.,.,.,.
CC(C)C12CN3CC(C(C)C)(CN(C1)C3c1cccnc1)C2=O (stereo unspecified),.,.,.,/,.,.
N[C@@H](Cc1c[nH]c2ccccc12)c1nnc(SCc2ccccc2F)o1,.,.,.,.,.,.
CC(N=Cc1c(O)[nH]c(=O)[nH]c1=O)c1ccccc1 (stereo unspecified),.,.,.,.,.,.
CCCCn1c(=O)c(C(=O)Nc2ccccc2S(N)(=O)=O)c(O)c2ccccc21,.,.,.,98.1,.,.
COC(=O)C(O)(c1ccc(N(C)S(=O)(=O)c2ccccc2)cc1)C(F)(F)F (stereo unspecified),.,92.1,87.8,.,.,.
CCn1nc(-c2ccccc2)nc2c(=O)n(C)c(=O)nc1-2,.,/,/,100.0,/,/
Nc1ccc(S(=O)(=O)N2CCCCC2c2cccnc2)cc1 (stereo unspecified),.,.,.,.,.,.
O=C(c1cccs1)c1cn(Cc2ccccc2Cl)c2ccccc12,.,.,62.5,/,.,.
CCOC(=O)c1c(C)n(Cc2ccco2)c2c1cc(O)c1ccccc12,.,.,82.1,/,.,.
COC(=O)c1ccccc1OP1(=O)COc2ccccc2OC1,.,.,.,.,.,.
SMILES,E coli WT exp,CYP2C19 inhib,CYP2C9 inh,tolC growth inh,CYP2C9 activ,CYP2C19 activ
COc1ccc(C(=O)CC2(CC(=O)c3ccc(OC)cc3)C(=O)N(C)C(=O)N(C)C2=O)cc1,.,.,.,/,.,.
CC(C)n1nnnc1CN1CCN(C)CC1,.,.,.,.,.,.
O=c1[nH]c(=O)n(CCC2=CCCCC2)c(O)c1C=NCCCn1ccnc1,.,86.2,96.7,.,.,.
CCOP(=O)(OCC)C(NC(=O)c1ccc(Cl)cc1)=C(Cl)Cl,.,63.9,.,/,.,.
CCOP(=O)(OCC)C(C)(C)NC(=O)C(Cl)(Cl)Cl,.,.,.,/,.,.
CC1OC(NCCc2ccccc2)C(O)C(O)C1O (stereo unspecified),.,/,/,.,/,/
CCCCn1c(=O)c(C(=O)NCc2ccncc2)c(O)c2ccccc21,.,91.9,100.2,.,.,.
O=c1[nH]c(=O)n(C2CCCCC2)c(O)c1C=NCCCn1ccnc1,.,61.0,50.4,.,.,.
CN(C)CCCN=Cc1c(O)n(CCc2ccc(F)cc2)c(=O)[nH]c1=O,.,.,.,/,.,.
COc1ccc(CCNC(C)CCc2ccc(OC)cc2)cc1 (stereo unspecified),.,55.1,.,/,.,.
Cn1c(O)c(C(=N)COc2cccc(Cl)c2)c(=O)n(C)c1=O,.,.,.,/,.,.
O=c1cccc2n1CC1CC2CN(c2ncnc3c2cnn3-c2ccc(Cl)cc2)C1 (stereo unspecified),/,.,.,.,.,.
COc1ccc(CCNCc2ccncc2)cc1,.,90.3,71.8,/,.,.
N#Cc1ccccc1Cn1cc(C(=O)c2cccs2)c2ccccc21,.,54.4,88.7,.,.,.
O=S(=O)(c1ccccc1)N1CCCCC1c1cccnc1 (stereo unspecified),.,51.7,.,/,.,.
CC(C)CC12CN3CCN(CC(C3)C1O)C2 (stereo unspecified),.,.,.,.,.,.
CCN(CC)CCN=Cc1c(O)n(C2CCCCCC2)c(=O)[nH]c1=O,.,.,.,.,.,.
CN1C(=O)N(C)C(=O)C2(Cc3c(ccc4ccccc34)N(C)C2)C1=O,.,65.7,.,.,.,.
COc1ccc(CCNCc2ccc(OC)c(OC)c2OC)cc1,.,62.5,.,/,.,.
CN(C)C1=NP(N(C)C)(N(C)C)=NC(c2ccccc2)=N1,.,.,.,.,.,.
CN1/C(=C\C=C\C2=[N+](C)c3ccc4ccccc4c3C2(C)C)C(C)(C)c2ccccc21,84.0,67.4,55.7,/,.,.
CCOC(=O)C(O)(c1ccc(N(CC)S(=O)(=O)c2ccc(C)cc2)cc1)C(F)(F)F (stereo unspecified),.,.,68.6,/,.,.
ON1C2CCCCC2N(O)C1c1ccccc1F (stereo unspecified),.,.,.,/,.,.
COc1ccc(OC)c(N2C(=O)NC(=O)C(CCc3ccncc3)(CCc3ccncc3)C2=O)c1,.,/,/,.,/,/
NC(=O)CN1CC(c2ccccc2)CC1=O (stereo unspecified),.,.,.,.,.,.
O=P(C(c1c[nH]c2ccccc12)N1CCOCC1)(N1CCOCC1)N1CCOCC1 (stereo unspecified),.,.,75.3,.,.,.
c1ccc(C2CC3CC(c4ccco4)N2O3)cc1 (stereo unspecified),.,.,.,.,.,.
O=c1cccc2n1CC1CC2CN(C(c2cccc(F)c2)c2sc3ncnn3c2O)C1 (stereo unspecified),.,.,.,.,.,.
COc1ccc(OC)c(CC(=O)O)c1,.,.,.,.,.,.

# From PubChem
